Activity calls are given as the source filed them.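 Rule for the calls, unless noted: active = visually confirmed hit in the image check and inhibition above 20%; inconclusive = visually confirmed hit but inhibition not above 20%; inactive = no visual hit in the image check.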
Key:
[1] = inhibitors of TNFa-induced NFkB p65 translocation, primary screen, imaging, HUVEC, MLSMR starter and 10KST1 sets (AID 438;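 active = inhibition above 20% together with a positive visual image hit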;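 note: compound added about 3h40 before a 20 min TNFalpha stimulation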;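 for inhibition: signal is the nuclear over cytoplasmic p65 intensity ratio per well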); settings: HUVEC TNFa-induced p65 nuclear translocation; cell count: measured here: nuclei count (cytotoxicity indicator), at 2.08 µM; inhibition: at 2 µM, stronger effect = higher value, 0% TNFa-plus-vehicle, 100% no-TNFa wells
[2] = inhibitors of E-selectin induction by TNFa, primary screen, imaging, HUVEC, immunofluorescence, MLSMR starter and 10KST1 sets (AID 487); settings: HUVEC TNFalpha-induced E-selectin immunofluorescence imaging, at 2 µM; inhibition: stronger effect = higher value; nuclei count: measured here: cell number, toxicity;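 for inhibition: signal is fraction of cell area covered by stained E-selectin grains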;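 for nuclei count: 100% = median nuclei count of all wells on the same plate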
[3] = DUSP6 inhibitors restoring Erk phosphorylation by chemical complementation, primary imaging in DUSP6-transfected HeLa (AID 609;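 active = compounds giving at least 50% inhibition in the cell-based MKP-3 phosphatase rescue imaging test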;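 for inhibition: phospho-Erk level distribution per well compared with pooled transfected vehicle control wells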); settings: HeLa MKP-3 transfected, phospho-Erk imaging KS statistic, at 10 µM, cells stimulated with TPA for 15 min
[4] = target: Dual specificity protein phosphatase 6 (Homo sapiens) (UniProt Q16828); assay: as above; settings: HeLa MKP-3 transfected, phospho-Erk imaging KS statistic; at 10 µM; stronger effect = higher value; cells stimulated with TPA for 15 min
[5] = target: Voltage-gated potassium channel subunit beta-2 (Rattus norvegicus) (UniProt P62483); assay: KvBeta enzyme negative modulators, primary screen, biochemical, NADPH fluorescence (AID 622;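 active = fluorescence slope higher than the sample average by over 3 SD, cut at about -0.22 in these data, passing the limit was not always enough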;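 note: slope of raw intensity against log time taken from 70 to 1610 s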); settings: recombinant KvBeta, 4-cyanobenzaldehyde reduction, at 10 µM, stronger effect = higher value
[6] = target: Voltage-gated potassium channel subunit beta-2 (Rattus norvegicus) (UniProt P62483); assay: KvBeta positive modulators, primary screen, biochemical, NADPH fluorescence (AID 623;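 active = NADPH fluorescence slope more negative than the mean of all samples by about 3 SD, 99.7% confidence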;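 note: fluorescence intensity change per second fitted from 20 to 320 s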); settings: Recombinant KvBeta, NADPH fluorescence decrease slope, 10 min; at 10 µM; stronger effect = lower value
[7] = target: Alpha-2C adrenergic receptor (Homo sapiens) (UniProt P18825); assay: modulators of alpha2C/GIRK thallium flux, primary screen, cell-based, HEK293 alpha2C/GIRK1/2 (AID 624;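 active = fluorescence slope after compound addition differing from the mean of all screened samples at 99.7% confidence, in either direction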;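 note: slope of fluorescence ratio to pre-addition baseline per second over 15 to 24 s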); settings: thallium flux BTC fluorescence, at 10 µM, actives lie on both sides
[8] = inhibitors of larval lipid processing in zebrafish, primary screen, whole organism, PED6 fluorescence, gall bladder and intestine (AID 686;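 active = a full or partial loss of lipid-probe fluorescence in the fish gall bladder, intestine or both, judged by eye; inactive = no fluorescence loss, or compound toxic to the fish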;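 note: larvae 5 to 7 days old with five fish per well; signal comes from phospholipase A2 cleavage of quenched PED6 carried via bile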); settings: Zebrafish larvae PED6 lipid processing, fluorescence scoring; screened at 20 µM (by protocol)
In short: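 Incubation: overnight exposure of larvae to compound plus PED6 / Test system: live zebrafish larvae aged 5-7 days, whole organism / Amount: 5 larvae per well / Read-out basis: visual per-well fluorescence inhibition score / Signal: visual fluorescence microscopy scoring of gall bladder, gut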

[9] = inhibitors of Chlamydomonas gravitaxis, primary screen, whole organism, Chlamydomonas reinhardtii, WT vs cilia-less mutant, absorbance, 96-well (AID 463189;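 active = inhibition at or above 50% relative to wild type and mutant plate controls; inactive = inhibition below 50%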;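 note: 0% = wild type cc124 cells in DMSO and 100% = ciliumless bld1 mutant cells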); settings: OD600 absorbance, 2 days, at 10 µM, stronger effect = higher value
[10] = measured here: cell density z-score
[11] = measured here: nuclear c-Myc green intensity z-score
[12] = measured here: nuclear pErk red intensity z-score, stronger effect = higher value

Sequence of Alpha-2C adrenergic receptor (Homo sapiens) (P18825 whole entry, looked up): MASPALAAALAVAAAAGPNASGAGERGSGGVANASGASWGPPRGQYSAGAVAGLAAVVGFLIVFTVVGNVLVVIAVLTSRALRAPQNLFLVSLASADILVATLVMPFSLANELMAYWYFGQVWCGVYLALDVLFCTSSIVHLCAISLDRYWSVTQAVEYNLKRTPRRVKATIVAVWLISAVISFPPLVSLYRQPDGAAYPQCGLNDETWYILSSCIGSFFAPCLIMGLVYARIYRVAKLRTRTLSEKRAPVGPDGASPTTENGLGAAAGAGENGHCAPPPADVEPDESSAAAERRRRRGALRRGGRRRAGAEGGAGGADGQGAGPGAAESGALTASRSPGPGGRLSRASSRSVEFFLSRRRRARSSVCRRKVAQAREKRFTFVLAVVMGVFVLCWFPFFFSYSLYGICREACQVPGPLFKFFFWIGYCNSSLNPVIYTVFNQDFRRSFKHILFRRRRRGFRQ
Sequence of Dual specificity protein phosphatase 6 (Homo sapiens) (Q16828 whole entry, looked up): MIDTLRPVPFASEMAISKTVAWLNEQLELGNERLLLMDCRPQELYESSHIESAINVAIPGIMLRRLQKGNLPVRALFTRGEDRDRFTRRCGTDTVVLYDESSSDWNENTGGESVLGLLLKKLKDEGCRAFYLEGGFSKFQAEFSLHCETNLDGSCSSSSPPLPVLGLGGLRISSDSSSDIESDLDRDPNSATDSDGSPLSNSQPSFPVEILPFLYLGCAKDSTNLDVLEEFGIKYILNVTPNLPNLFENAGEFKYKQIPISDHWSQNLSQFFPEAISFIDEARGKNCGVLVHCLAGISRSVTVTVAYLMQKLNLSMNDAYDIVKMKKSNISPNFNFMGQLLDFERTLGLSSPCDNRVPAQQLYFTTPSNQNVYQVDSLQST
Sequence of Voltage-gated potassium channel subunit beta-2 (Rattus norvegicus) (P62483 whole entry, looked up): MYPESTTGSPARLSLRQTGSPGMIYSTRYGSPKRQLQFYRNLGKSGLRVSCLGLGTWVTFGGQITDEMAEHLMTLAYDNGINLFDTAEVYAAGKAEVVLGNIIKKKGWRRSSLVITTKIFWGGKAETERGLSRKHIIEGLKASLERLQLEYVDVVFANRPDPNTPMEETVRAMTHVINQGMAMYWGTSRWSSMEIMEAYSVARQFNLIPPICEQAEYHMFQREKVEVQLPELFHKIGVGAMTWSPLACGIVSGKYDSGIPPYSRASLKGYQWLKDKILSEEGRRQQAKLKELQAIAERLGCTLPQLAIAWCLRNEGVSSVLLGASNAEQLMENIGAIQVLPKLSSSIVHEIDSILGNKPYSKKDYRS

| Compound | cell count [1] | inhibition [1] | inhibition [2] | nuclei count [2] [%] | z-score [3, 10] | z-score [3, 11] | z-score [3, 12] | inhibition [4] | fluorescence slope [5] | NADPH fluorescence slope [6] | slope [7] | outcome [8] | inhibition [9] |
| --- | --- | --- | --- | --- | --- | --- | --- | --- | --- | --- | --- | --- | --- |
| COC(=O)C1C(=O)CC(C)(O)C(C(=O)OC)C1c1ccccc1F (stereo unspecified) | 586 | -1.8% (inactive) | -42.2% (inactive) | 178 | -1.74 | -0.438 | 1.61 | 7.83% (inactive) | -0.345 (inactive) | -3.4e-05 (inactive) | 0.00488 (inactive) | inactive | -7% (inactive) |
| COc1ccccc1C(=O)N1CCN(Cc2ccc3c(c2)OCO3)CC1 | 590 | -14.5% (inactive) | 34.9% (inactive) | 183 | -2.41 | 2.03 | 1 | -15% (inactive) | -0.361 (inactive) | -4e-05 (inactive) | 0.0055 (inactive) | inactive | 12.2% (inactive) |
| CCOc1ccc(C2/C(=C(/O)c3ccc(F)cc3)C(=O)C(=O)N2CCCN(C)C)cc1 (stereo unspecified) | 564 | -4.5% (inactive) | -17% (inactive) | 186 | -0.359 | 0.0868 | -0.309 | -1.12% (inactive) | -0.388 (inactive) | -3e-05 (inactive) | 0.00504 (inactive) | inactive | -0.349% (inactive) |
| CCCCNC(=O)N1CCOCCOCCN(C(=O)NCCCC)CCOCCOCC1 | 546 | -15.4% (inactive) | -120% (inactive) | 144 | 1.2 | -1.56 | 0.0473 | 3.97% (inactive) | -0.526 (inactive) | -2.2e-05 (inactive) | 0.00599 (inactive) | inactive | 17.8% (inactive) |
| O=C1OC(Nc2ccc(Br)cn2)c2ccccc21 (stereo unspecified) | 388 | 2.6% (inactive) | 47.2% (inactive) | 94.3 | -0.833 | -0.569 | 0.497 | -8.27% (inactive) | -0.44 (inactive) | -1.7e-06 (inactive) | 0.00494 (inactive) | inactive | -9.02% (inactive) |
| CCC1(C)Cc2c(sc3c2c(=O)n(C)c2nnc(SCc4ccccc4)n32)CO1 (stereo unspecified) | 584 | 1.3% (inactive) | -171% (inactive) | 156 | -0.0769 | -0.7 | -1.21 | 3.56% (inactive) | -0.286 (inactive) | -6.4e-06 (inactive) | 0.00603 (inactive) | inactive | 16.4% (inactive) |
| COc1ccccc1-c1nnc2sc(C3CCCCC3)nn12 | 531 | -12.5% (inactive) | -318% (inactive) | 161 | -0.671 | 0.45 | 0.848 | -0.674% (inactive) | -0.405 (inactive) | -0.000298 (inactive) | 0.00423 (inactive) | active; no signal in intestine only | 11.6% (inactive) |
| CCOc1ccc(Cc2nc(N)nc(N)n2)cc1 | 344 | -18.3% (inactive) | -269% (inactive) | 155 | -1.09 | -0.542 | -0.613 | -8.76% (inactive) | -0.447 (inactive) | -0.000176 (inactive) | 0.00481 (inactive) | inactive | 6.25% (inactive) |
| COc1cc(=O)n2c(-c3ccccc3)csc2n1 | 628 | 0% (inactive) | -58.9% (inactive) | 153 | -1.46 | 1.4 | 0.777 | 13.2% (inactive) | -0.465 (inactive) | -0.000258 (inactive) | 0.00547 (inactive) | inactive | 5.32% (inactive) |
| CCNc1nc(NC(C)C)nc(N(C#N)C(C)C(=O)N(C)C)n1 (stereo unspecified) | 330 | -31.8% (inactive) | -39.6% (inactive) | 134 | -0.102 | -1.64 | 0.749 | -12.3% (inactive) | -0.445 (inactive) | -0.000124 (inactive) | 0.00585 (inactive) | inactive | 19.9% (inactive) |
| Clc1ccc(-c2nnc3sc(Cc4cccs4)nn23)cc1 | 671 | -3.4% (inactive) | -156% (inactive) | 134 | 0.365 | -1.12 | -1.66 | 22.7% (inactive) | -0.451 (inactive) | -4.9e-05 (inactive) | 0.00474 (inactive) | inactive | 19.8% (inactive) |
| ONC(=Nc1ccccc1)C(=Nc1ccccc1)NO | 348 | -0.3% (inactive) | -28.3% (inactive) | 100 | 1.37 | 1.46 | 0.663 | 17% (inactive) | -0.542 (inactive) | -6e-05 (inactive) | 0.00535 (inactive) | inactive | 25.5% (inactive) |

From PubChem BioAssay
